In ChEMBL document CHEMBL4699485, “Discovery and Development of SPR519 as a Potent, Selective, and Orally Bioavailable Inhibitor of PI3Kα and mTOR Kinases for the Treatment of Solid Tumors” (J Med Chem, 2020):
Calls of active or inactive are those of the source. The rule behind the calls is not given here.

Tests used:
[1] = molecular target: PI3-kinase p110-alpha/p85-alpha (Homo sapiens, UniProt P42336); experiment: Inhibition of recombinant human full-length N-terminal His-tagged p110 alpha/p85 alpha expressed in baculovirus expression system using PIP2 as substrate preincubated for 15 mins followed by substrate addition and measured after 60 mins by ADP HiLyte 647 tracer bound ADP2 antibody-Tb conjugate based HTRF assay
How it was run: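 PI3Kα at 150 ng/mL (diluted stock) in 50 mM HEPES pH 7.4, 3 mM MgCl2, 2 mM DTT, 0.05% CHAPS, 50 mM NaCl, 1 mM EGTA. Compound tested over 10–0.001 µM. Final reaction held 50 µM PIP2 and 1 µM ATP. Detection mix added for 1 h, then 665/615 nm ratio read. % inhibition versus concentration fitted by four-parameter nonlinear regression to give IC50.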

A2780 = experiment: Antiproliferative activity against human A2780 cells after 48 hrs by MTT assay; format: functional, cell-based; details: A2780, 48 h
How it was run: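 A2780 cells grown in DMEM with 10% FBS, L-glutamine and antibiotics, seeded at 10000 cells/well and allowed to adhere overnight. Treated 48 h across 20 µM–0.001 µM. MTT (5 mg/mL in PBS) added for 4 h, formazan dissolved in DMSO, absorbance read at 550 nm. % inhibition fit to a four-parameter log inhibitor vs response curve.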

[2] = Metabolic stability in mouse liver microsomes assessed as parent compound remaining at 10 uM remaining after 120 mins in presence of NADPH by HPLC analysis; format: ADME, Microsome; details: read-out: Stabilty
How it was run: (§1)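 Compound at 10 µM was incubated with 0.5 mg/mL liver microsomes and 1 mM NADPH (final). Samples were taken at 0, 15, 30, 60 and 120 min and stopped with acetonitrile, then centrifuged and the supernatant analysed by HPLC. Percent parent remaining was set relative to the 0 min peak area (100%).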

[3] = Metabolic stability in human liver microsomes assessed as parent compound remaining at 10 uM remaining after 120 mins in presence of NADPH by HPLC analysis; format: ADME, Microsome; details: read-out: Stabilty; how it was run: as §1
[4] = Cmax in Swiss mouse at 3 mg/kg, po via gavage by LC-MS/MS analysis; format: ADME, organism-based; design: route oral, dose 3 mg/kg; details: in vivo
How it was run: (§2)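 Female Swiss mice (n=3/group), fasted overnight, given single oral gavage dose in 0.5% CMC/0.5% Tween 80 (10 mL/kg) at 1, 3 or 10 mg/kg. Serial blood sampling at 0.16–8 h into heparinized tubes. Plasma extracted with acetonitrile containing verapamil internal standard and quantified by LC-MS/MS. Cmax, Tmax, AUC and t1/2 derived from the concentration–time profile.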

[5] = Tmax in Swiss mouse at 3 mg/kg, po via gavage by LC-MS/MS analysis; format: ADME, organism-based; details: in vivo
How it was run: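 Female Swiss mice (n=3/group) were fasted overnight, then gavaged with compound in 0.5% CMC/0.5% Tween 80 at 10 mL/kg. Serial blood samples at 0.16, 0.5, 1, 2, 4, 6 and 8 h were taken into heparinized tubes and spun to plasma. Plasma was extracted with acetonitrile containing verapamil (400 ng/mL) and quantified by LC-MS/MS against plasma calibration curves. Tmax was derived from the concentration–time profile.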

Homo sapiens = species: Homo sapiens; experiment: Channel blockade of human ERG G601S mutant expressed in mammalian expression system assessed as effect on surface expression of channel at 1 to 30 uM by HERG-Lite assay; details: dose microM 1-30
How it was run: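 HERG-lite assay scoring both channel blocking and trafficking inhibition, with test compound at 1, 10 and 30 µM. Geldanamycin (1 µM) served as the trafficking-inhibition reference and astemizole as the standard hERG binder.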

[6] = molecular target: RAC-beta serine/threonine-protein kinase (Homo sapiens) (UniProt P31751); experiment: Inhibition of human AKT2 at 1 uM using fluorescently labeled peptide substrate measured after 3 hrs by microfluidic mobility shift assay relative to control
How it was run: (§3)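 Single-concentration screen at 1 µM in duplicate, 1% final DMSO. Kinase (typically 1 nM), fluorescently labeled peptide substrate (typically 1 µM), ATP at Km and Mg²⁺ incubated about 3 h at 25 °C, then EDTA-quenched. Substrate and phosphorylated product separated by microfluidic electrophoresis and quantified by fluorescence.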

[7] = molecular target: Dual specificity mitogen-activated protein kinase kinase 2 (Homo sapiens) (UniProt P36507); experiment: Inhibition of human MEK2 at 1 uM using fluorescently labeled peptide substrate measured after 3 hrs by microfluidic mobility shift assay relative to control; how it was run: as §3
[8] = molecular target: Ribosomal protein S6 kinase beta-2 (Homo sapiens) (UniProt Q9UBS0); experiment: Inhibition of human RPS6KB2 at 1 uM using fluorescently labeled peptide substrate measured after 3 hrs by microfluidic mobility shift assay relative to control; how it was run: as §3
[9] = molecular target: Phosphatidylinositol 4,5-bisphosphate 3-kinase catalytic subunit beta isoform (Homo sapiens) (UniProt P42338); experiment: Inhibition of human PI3kbeta at 1 uM using fluorescently labeled peptide substrate measured after 3 hrs by microfluidic mobility shift assay relative to control; how it was run: as §3
[10] = molecular target: Sphingosine kinase 1 (Homo sapiens) (UniProt Q9NYA1); experiment: Inhibition of human SPHK1 at 1 uM using fluorescently labeled peptide substrate measured after 3 hrs by microfluidic mobility shift assay relative to control; how it was run: as §3
[11] = molecular target: Cyclin-dependent kinase 7 (Homo sapiens) (UniProt P50613); experiment: Inhibition of human CDK7 at 1 uM using fluorescently labeled peptide substrate measured after 3 hrs by microfluidic mobility shift assay relative to control; how it was run: as §3
[12] = AUC in Swiss mouse at 1 mg/kg, po via gavage by LC-MS/MS analysis; format: ADME, organism-based; design: dose 1 mg/kg; details: in vivo; how it was run: as §2
[13] = Elimination half life in Swiss mouse at 1 mg/kg, po via gavage by LC-MS/MS analysis; format: ADME, organism-based; details: in vivo, read-out: beta t1/2 (converted); how it was run: as §2
[14] = AUC in Swiss mouse at 10 mg/kg, po via gavage by LC-MS/MS analysis; format: ADME, organism-based; design: dose 10 mg/kg; details: in vivo; how it was run: as §2
[15] = Toxicity in Swiss mouse assessed as morphological changes in lung at 30 mg/kg, po administered twice daily via gavage for 5 days and measured post last dose; format: organism-based; details: in vivo, 120 h, time 5 day
How it was run: (§4)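 Female Swiss mice (3 treated, 2 controls) were gavaged twice daily for 5 days, with compound in 0.5% CMC and Tween 80. After the last dosing the animals were sacrificed. Liver, kidney, lung, uterus and brain were excised and inspected visually for morphology and color change.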

[16] = Toxicity in Swiss mouse assessed as morphological changes in uterus at 30 mg/kg, po administered twice daily via gavage for 5 days and measured post last dose; format: organism-based; details: in vivo, 120 h, time 5 day; how it was run: as §4
[17] = Toxicity in Swiss mouse assessed as discoloration of lung at 30 mg/kg, po administered twice daily via gavage for 5 days and measured post last dose; format: organism-based; details: in vivo, 120 h, time 5 day; how it was run: as §4
[18] = Toxicity in Swiss mouse assessed as discoloration of uterus at 30 mg/kg, po administered twice daily via gavage for 5 days and measured post last dose; format: organism-based; details: in vivo, 120 h, time 5 day; how it was run: as §4
[19] = Drug level in Swiss mouse kidney at 30 mg/kg, po administered twice daily via gavage for 5 days and measured post last dose by LC-MS/MS analysis; format: ADME, organism-based; details: time 5 day, read-out: Drug uptake
How it was run: (§5)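 Female Swiss mice (n=3) given 30 mg/kg in 0.5% CMC/Tween 80 by oral gavage twice daily for 5 days, with two vehicle controls. After sacrifice, liver, kidney, lung, uterus and brain were collected, homogenized in water and solvent-extracted. Drug concentration (ng/g) measured by LC-MS/MS.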

[20] = Drug level in Swiss mouse brain at 30 mg/kg, po administered twice daily via gavage for 5 days and measured post last dose by LC-MS/MS analysis; format: ADME, organism-based; details: in vivo, 120 h, time 5 day; how it was run: as §5

Chain of Dual specificity mitogen-activated protein kinase kinase 2 (Homo sapiens) (P36507 whole entry): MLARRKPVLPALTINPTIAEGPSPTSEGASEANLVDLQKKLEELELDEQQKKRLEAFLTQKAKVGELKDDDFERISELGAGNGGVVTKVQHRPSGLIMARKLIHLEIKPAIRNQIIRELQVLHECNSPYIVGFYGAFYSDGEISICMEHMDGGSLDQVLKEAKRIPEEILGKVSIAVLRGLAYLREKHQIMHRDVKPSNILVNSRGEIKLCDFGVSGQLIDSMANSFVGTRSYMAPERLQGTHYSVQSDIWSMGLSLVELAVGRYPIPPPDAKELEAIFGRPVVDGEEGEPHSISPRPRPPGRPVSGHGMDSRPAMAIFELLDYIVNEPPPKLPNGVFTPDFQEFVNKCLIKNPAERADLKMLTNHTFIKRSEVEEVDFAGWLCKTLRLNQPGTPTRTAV
Chain of RAC-beta serine/threonine-protein kinase (Homo sapiens) (P31751 whole entry): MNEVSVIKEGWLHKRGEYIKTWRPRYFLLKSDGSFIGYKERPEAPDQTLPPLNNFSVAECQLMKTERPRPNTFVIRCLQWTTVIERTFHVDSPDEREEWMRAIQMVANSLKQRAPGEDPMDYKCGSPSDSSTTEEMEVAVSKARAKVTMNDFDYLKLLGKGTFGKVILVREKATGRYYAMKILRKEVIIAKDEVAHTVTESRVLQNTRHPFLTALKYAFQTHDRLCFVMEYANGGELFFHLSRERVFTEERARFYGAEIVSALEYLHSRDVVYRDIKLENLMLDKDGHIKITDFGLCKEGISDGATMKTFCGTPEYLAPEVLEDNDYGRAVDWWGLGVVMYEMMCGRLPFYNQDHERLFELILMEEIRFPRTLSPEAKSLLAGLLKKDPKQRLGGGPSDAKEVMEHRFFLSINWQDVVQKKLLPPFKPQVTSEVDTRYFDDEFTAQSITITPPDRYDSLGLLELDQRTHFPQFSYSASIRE
Chain of Phosphatidylinositol 4,5-bisphosphate 3-kinase catalytic subunit beta isoform (Homo sapiens) (P42338 whole entry, looked up, canonical isoform): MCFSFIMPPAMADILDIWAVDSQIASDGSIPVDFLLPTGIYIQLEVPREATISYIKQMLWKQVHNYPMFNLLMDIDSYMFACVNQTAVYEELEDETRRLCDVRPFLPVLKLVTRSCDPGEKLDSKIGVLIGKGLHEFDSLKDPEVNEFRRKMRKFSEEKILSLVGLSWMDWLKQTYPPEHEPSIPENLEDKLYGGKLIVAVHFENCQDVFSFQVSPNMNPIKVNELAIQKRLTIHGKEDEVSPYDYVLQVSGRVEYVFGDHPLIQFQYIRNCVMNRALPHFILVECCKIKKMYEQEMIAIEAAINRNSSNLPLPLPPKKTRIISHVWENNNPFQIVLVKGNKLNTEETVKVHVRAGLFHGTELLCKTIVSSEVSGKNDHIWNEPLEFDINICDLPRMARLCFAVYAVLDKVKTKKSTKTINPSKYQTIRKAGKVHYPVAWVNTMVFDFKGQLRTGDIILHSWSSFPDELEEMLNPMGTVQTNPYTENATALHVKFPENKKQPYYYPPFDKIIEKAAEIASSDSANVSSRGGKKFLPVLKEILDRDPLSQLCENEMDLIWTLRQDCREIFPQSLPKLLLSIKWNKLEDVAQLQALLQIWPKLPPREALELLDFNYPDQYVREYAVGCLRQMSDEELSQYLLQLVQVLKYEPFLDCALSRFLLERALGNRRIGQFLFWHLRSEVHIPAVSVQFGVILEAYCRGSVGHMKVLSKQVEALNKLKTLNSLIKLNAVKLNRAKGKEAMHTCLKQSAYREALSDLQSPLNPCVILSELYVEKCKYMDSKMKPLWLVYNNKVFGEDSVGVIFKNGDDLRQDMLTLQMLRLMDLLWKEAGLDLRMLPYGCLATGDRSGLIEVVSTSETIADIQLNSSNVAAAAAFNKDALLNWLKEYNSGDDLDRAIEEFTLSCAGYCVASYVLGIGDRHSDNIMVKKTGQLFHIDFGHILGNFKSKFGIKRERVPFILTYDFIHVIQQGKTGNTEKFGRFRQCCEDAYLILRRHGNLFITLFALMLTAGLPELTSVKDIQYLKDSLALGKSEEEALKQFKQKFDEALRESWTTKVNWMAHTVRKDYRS
Chain of Ribosomal protein S6 kinase beta-2 (Homo sapiens) (Q9UBS0 whole entry, canonical isoform): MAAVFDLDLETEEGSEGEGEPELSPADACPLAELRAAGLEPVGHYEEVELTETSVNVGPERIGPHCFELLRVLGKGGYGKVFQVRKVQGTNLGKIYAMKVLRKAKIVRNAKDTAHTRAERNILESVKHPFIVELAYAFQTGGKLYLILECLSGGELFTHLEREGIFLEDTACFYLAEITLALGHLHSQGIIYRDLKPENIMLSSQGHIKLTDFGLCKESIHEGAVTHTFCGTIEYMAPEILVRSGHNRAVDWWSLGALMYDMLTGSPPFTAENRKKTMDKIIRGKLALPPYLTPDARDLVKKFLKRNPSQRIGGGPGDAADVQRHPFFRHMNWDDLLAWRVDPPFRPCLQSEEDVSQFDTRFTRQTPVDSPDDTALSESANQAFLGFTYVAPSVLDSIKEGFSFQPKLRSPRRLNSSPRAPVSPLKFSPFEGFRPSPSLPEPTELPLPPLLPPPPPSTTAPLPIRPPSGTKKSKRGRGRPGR
Chain of Cyclin-dependent kinase 7 (Homo sapiens) (P50613 whole entry): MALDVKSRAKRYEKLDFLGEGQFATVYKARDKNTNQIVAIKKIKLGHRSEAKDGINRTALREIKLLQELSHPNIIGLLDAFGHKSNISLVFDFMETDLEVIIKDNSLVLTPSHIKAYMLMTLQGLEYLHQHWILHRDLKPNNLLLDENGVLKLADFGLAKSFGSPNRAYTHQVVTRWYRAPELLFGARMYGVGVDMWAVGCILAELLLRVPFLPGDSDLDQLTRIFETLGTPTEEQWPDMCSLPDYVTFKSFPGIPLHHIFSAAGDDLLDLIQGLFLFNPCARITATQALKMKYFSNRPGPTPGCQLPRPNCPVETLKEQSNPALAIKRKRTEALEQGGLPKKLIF
Chain of Sphingosine kinase 1 (Homo sapiens) (Q9NYA1 whole entry): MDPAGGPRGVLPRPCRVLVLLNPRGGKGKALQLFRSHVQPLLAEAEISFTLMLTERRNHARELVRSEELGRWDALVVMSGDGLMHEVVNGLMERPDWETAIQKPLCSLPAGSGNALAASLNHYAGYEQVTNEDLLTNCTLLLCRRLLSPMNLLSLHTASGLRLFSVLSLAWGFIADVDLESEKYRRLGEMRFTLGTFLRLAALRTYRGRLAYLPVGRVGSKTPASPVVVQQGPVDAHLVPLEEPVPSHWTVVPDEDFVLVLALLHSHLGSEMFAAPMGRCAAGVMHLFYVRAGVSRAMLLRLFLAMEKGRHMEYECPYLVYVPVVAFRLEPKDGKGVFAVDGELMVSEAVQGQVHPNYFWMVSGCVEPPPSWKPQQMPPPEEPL
Chain of PI3-kinase p110-alpha/p85-alpha (P27986 whole entry): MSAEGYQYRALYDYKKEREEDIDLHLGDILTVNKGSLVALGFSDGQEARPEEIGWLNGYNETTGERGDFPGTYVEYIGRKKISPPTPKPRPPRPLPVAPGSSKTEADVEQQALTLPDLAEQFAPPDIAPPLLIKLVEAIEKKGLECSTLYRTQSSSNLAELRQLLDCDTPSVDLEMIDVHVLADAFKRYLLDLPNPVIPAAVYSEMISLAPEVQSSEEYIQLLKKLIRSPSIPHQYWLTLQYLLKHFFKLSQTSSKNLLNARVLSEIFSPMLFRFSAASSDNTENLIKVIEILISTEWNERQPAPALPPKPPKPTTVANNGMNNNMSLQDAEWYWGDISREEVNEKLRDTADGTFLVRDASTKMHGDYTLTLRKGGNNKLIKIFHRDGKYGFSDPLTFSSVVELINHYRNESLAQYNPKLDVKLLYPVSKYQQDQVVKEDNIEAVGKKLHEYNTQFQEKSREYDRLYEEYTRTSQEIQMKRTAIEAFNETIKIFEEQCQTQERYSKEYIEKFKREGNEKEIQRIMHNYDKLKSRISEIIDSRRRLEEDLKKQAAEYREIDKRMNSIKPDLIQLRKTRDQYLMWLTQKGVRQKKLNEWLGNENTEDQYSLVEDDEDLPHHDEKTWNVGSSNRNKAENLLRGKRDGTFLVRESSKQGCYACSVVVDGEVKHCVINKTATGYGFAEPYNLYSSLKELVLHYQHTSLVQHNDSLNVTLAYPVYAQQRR
Chain of PI3-kinase p110-alpha/p85-alpha (P42336 whole entry): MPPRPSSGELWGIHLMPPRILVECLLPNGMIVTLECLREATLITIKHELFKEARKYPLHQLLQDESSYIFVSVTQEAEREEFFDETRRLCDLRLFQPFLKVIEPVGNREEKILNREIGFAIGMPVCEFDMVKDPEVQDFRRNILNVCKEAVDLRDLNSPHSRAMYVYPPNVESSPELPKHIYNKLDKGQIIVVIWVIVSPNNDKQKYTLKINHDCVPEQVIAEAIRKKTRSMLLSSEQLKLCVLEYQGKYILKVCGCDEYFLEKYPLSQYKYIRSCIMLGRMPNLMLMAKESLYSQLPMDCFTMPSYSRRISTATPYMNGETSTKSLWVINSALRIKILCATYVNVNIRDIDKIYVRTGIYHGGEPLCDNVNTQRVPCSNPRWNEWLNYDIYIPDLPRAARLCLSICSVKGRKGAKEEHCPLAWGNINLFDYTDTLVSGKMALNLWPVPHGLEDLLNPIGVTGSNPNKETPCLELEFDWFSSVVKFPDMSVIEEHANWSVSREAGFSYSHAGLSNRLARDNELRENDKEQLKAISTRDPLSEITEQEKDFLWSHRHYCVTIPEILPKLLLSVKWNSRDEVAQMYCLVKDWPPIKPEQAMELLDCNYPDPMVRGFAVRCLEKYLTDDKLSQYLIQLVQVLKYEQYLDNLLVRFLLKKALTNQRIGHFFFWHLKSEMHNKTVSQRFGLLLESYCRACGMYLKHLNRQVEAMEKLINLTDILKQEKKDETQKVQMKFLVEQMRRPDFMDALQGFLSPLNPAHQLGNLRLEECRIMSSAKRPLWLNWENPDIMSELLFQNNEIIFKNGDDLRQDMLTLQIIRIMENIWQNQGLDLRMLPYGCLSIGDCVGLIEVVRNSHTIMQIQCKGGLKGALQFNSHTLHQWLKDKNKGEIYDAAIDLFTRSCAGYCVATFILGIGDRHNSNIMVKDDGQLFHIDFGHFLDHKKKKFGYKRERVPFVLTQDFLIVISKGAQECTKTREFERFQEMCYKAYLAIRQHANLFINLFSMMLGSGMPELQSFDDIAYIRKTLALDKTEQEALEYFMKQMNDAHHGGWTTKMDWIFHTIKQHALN

Q: Which results are given for `CN(C)C(=O)c1ccc(Oc2nc(-c3cnc(N)s3)nc(N3CCOCC3)n2)cc1`?
A: IC50 [1]: 30 nM; IC50 (A2780): 230 nM; remaining at 2 h, 10 µM [2]: 103%; remaining at 2 h, 10 µM [3]: 98%; Cmax [4]: 6.9 µM; Tmax [5]: 1.5 h; Activity (Homo sapiens): Active; inhibition [6]: 0%; inhibition [7]: 1%; inhibition [8]: -3%; inhibition [9]: 42%; inhibition [10]: -1%; inhibition [11]: -10%; AUC [12]: 26.9 µM·h; half-life [13]: 2.66 h; AUC [14]: 76.4 µM·h; Activity [15]: Non-Toxic; Activity [16]: Non-Toxic; Activity [17]: Non-Toxic; Activity [18]: Non-Toxic; concentration at 120 h [19]: 160 ng/g; Drug uptake [20]: Not Active
